Laboratory results taken from ChEMBL document CHEMBL4196069 (Eur J Med Chem, 2018).
The source made the active and inactive calls. The rule behind the calls is not given here.

Legend:
Bel-7402 [1] = assay: Cell cycle arrest in human Bel7402 cells assessed as accumulation at G2/M phase at 0.5 uM after 72 hrs by propidium iodide staining-based flow cytometric method (reference value: 23.71%); format: functional
Bel-7402 [2] = assay: Downregulation of Bcl-2 level in human Bel7402 cells after 72 hrs by Western blot analysis; format: functional, cell-based
How it was run: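 Bel-7402 cells were treated for 72 h at the indicated concentrations (0.125–0.5 µM) and lysed. Lysates were cleared at 14,000 g for 10 min at 4 °C, and 25 µg protein per lane was run on 10% SDS-PAGE and transferred to nitrocellulose. Membranes were blocked in 5% milk, probed overnight at 4 °C with monoclonal antibodies, and detected by ECL. Densitometry was normalized to GAPDH.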

HL-60 = assay: Antiproliferative activity against human HL60 cells after 72 hrs by MTT assay; format: functional, cell-based; conditions: HL-60, 72 h
How it was run: (§1)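 Cells pre-incubated 24 h at 37 °C in humidified 5% CO2, then exposed to compounds for 72 h. MTT (5 mg/mL) was added for 4 h, formazan was dissolved in DMSO, and OD was read at 570 nm. Vehicle control was 0.1% DMSO. IC50 was calculated from inhibition ratios as the mean ± SD of three independent experiments.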

Bel-7402 [3] = assay: Induction of mitochondrial membrane depolarization in human Bel7402 cells assessed as cell with intact mitochondrial membrane potential at 0.125 uM after 24 to 48 hrs by JC-1 staining based flow cytometric analysis (reference value: 98.83%); format: functional
Bel-7402 [4] = assay: Cell cycle arrest in human Bel7402 cells assessed as accumulation at G2/M phase at 0.25 uM after 72 hrs by propidium iodide staining-based flow cytometric method (reference value: 23.71%); format: functional
Bel-7402 [5] = assay: Induction of apoptosis in human Bel7402 cells assessed as rupture of cell membrane at 0.5 uM after 48 hrs by Hoechst 33258 staining based fluorescent microscopic method; format: functional
How it was run: (§2)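 Bel-7402 cells were seeded and grown 24 h, treated at 0.125, 0.25 and 0.5 µM for 48 h, then harvested by mild trypsinization and washed in PBS. They were stained with Hoechst 33258 for 15 min at room temperature in the dark and examined by fluorescence microscopy with a DAPI filter. Untreated cells served as control.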

Bel-7402 [6] = assay: Induction of mitochondrial membrane depolarization in human Bel7402 cells assessed as cells with mitochondrial membrane potential loss at 0.25 uM after 24 to 48 hrs by JC-1 staining based flow cytometric analysis (reference value: 6.17%); format: functional
Bel-7402 [7] = assay: Induction of mitochondrial membrane depolarization in human Bel7402 cells assessed as cell with intact mitochondrial membrane potential at 0.5 uM after 24 to 48 hrs by JC-1 staining based flow cytometric analysis (reference value: 98.83%); format: functional
Bel-7402 [8] = assay: Induction of apoptosis in human Bel7402 cells assessed as necrotic cells at 0.25 uM after 72 hrs by Annexin V-FITC/propidium iodide staining based flow cytometry (reference value: 13.05%); format: functional
[9] = Selectivity index, ratio of IC50 for human LO2 cells to IC50 for human Bel7402 cells; format: toxicity; conditions: LO2 cells versus Bel7402 cells, read-out: Ratio IC50
How it was run: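 Selectivity index = IC50(L-O2)/IC50(Bel-7402), both IC50s from the 72 h MTT assay (mean of three independent experiments).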

Bel-7402 [10] = assay: Cell cycle arrest in human Bel7402 cells assessed as accumulation at G1 phase after 72 hrs by propidium iodide staining-based flow cytometric method; format: functional
Bel-7402 [11] = assay: Induction of apoptosis in human Bel7402 cells assessed as early apoptotic cells at 0.125 uM after 72 hrs by Annexin V-FITC/propidium iodide staining based flow cytometry (reference value: 1.65%); format: functional
Bel-7402 [12] = assay: Induction of apoptosis in human Bel7402 cells assessed as early apoptotic cells at 0.5 uM after 72 hrs by Annexin V-FITC/propidium iodide staining based flow cytometry (reference value: 1.65%); format: functional
Bel-7402 [13] = assay: Induction of apoptosis in human Bel7402 cells assessed as viable cells at 0.5 uM after 72 hrs by Annexin V-FITC/propidium iodide staining based flow cytometry (reference value: 82.48%); format: functional; conditions: Bel-7402, 72 h, read-out: Activity
Bel7402/5-FU = assay: Antiproliferative activity against human Bel7402/5-FU cells after 72 hrs by MTT assay; format: functional, cell-based; how it was run: as §1
Bel-7402 [14] = assay: Induction of apoptosis in human Bel7402 cells assessed as chromatin condensation at 0.125 to 0.25 uM after 48 hrs by Hoechst 33258 staining based fluorescent microscopic method; format: functional, cell-based; how it was run: as §2
Bel-7402 [15] = assay: Cell cycle arrest in human Bel7402 cells assessed as accumulation at S phase at 0.5 uM after 72 hrs by propidium iodide staining-based flow cytometric method (reference value: 37.02%); format: functional

## C[C@H]1CCC/C=C/[C@@H]2C[C@H](O)C[C@H]2[C@H](OC(=O)c2ccc(N(CCCl)CCCl)cc2)/C=C/C(=O)O1
Bel-7402 [1]
  Activity: 11.69%
Bel-7402 [2]
  Activity: Dose-dependent effect
HL-60
  IC50: 4.48 µM
Bel-7402 [3]
  Activity: 83.63%
Bel-7402 [4]
  Activity: 13.27%
Bel-7402 [5]
  Activity: Active
Bel-7402 [6]
  Activity: 29.5%
Bel-7402 [7]
  Activity: 56.15%
Bel-7402 [8]
  Activity: 3.21%
[9]
  selectivity ratio: 38.9
Bel-7402 [10]
  Activity: Dose-dependent effect
Bel-7402 [11]
  Activity: 10.49%
Bel-7402 [12]
  Activity: 39.11%
Bel-7402 [13]
  viability at 0.5 µM: 38.5%
Bel7402/5-FU
  IC50: 0.84 µM
Bel-7402 [14]
  Activity: Active
Bel-7402 [15]
  Activity: 30.14%
